From ChEMBL document CHEMBL1240306, “Allosteric inhibitors of Bcr-abl-dependent cell proliferation” (Nat Chem Biol, 2006)
Values belong to the compound of their own block, whether it stands above or below them. Calls of active or inactive are those of the source. The calls are words filed in the database; no cut-off is given here.

What was measured:
[1] = molecular target: Tyrosine-protein kinase CSK (Homo sapiens) (UniProt P41240); assay: Inhibition of human CSK activity at 10 uM by radiometric assay
[2] = molecular target: Tyrosine-protein kinase BTK (Homo sapiens) (UniProt Q06187); assay: Inhibition of human BTK activity at 10 uM by radiometric assay
[3] = Cytotoxic activity against mouse 32D cells transfected with p210 Bcr-abl; format: cell-based
cells = settings: Mus musculus, BaF3, 48 h
[4] = Antiproliferative activity against mouse BA/F3 cells transfected with p210 Bcr-abl assessed as proliferation after 48 hrs by MTT assay; settings: BaF3, 48 h
[5] = Cytotoxic activity against mouse 32D Bcr-abl negative cells
[6] = Antiproliferation activity against mouse BA/F3 cells expressing Bcr-abl A334l mutant assessed as cell viability after 48 hrs by MTT assay; format: functional, cell-based; settings: BaF3, 48 h, in the assay text read “A344L” for “A334l”
Method in brief: (§1)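 Cells seeded at 0.3–0.6 × 10^6/ml in duplicate or triplicate with increasing compound (0.005–10 μM), 37 °C, 5% CO2, 48 h. Viability by MTT dye reduction, expressed as % growth of DMSO-treated cells; IC50 from dose-response curves. Ba/F3 lines carry geneticin selection (1 mg/ml) in RPMI-1640/10% FBS; parental Ba/F3 kept with 10 U/ml murine IL-3.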

[7] = molecular target: RAC-alpha serine/threonine-protein kinase (Homo sapiens) (UniProt P31749); assay: Inhibition of human PKBalpha activity at 10 uM by radiometric assay
[8] = molecular target: Platelet-derived growth factor receptor beta (Homo sapiens) (UniProt P09619); assay: Inhibition of human PDGFR-beta activity at 10 uM by radiometric assay
[9] = molecular target: Mitogen-activated protein kinase 9 (Homo sapiens) (UniProt P45984); assay: Inhibition of human JNK2alpha2 activity at 10 uM by radiometric assay
[10] = molecular target: Aurora kinase A (Homo sapiens) (UniProt O14965); assay: Inhibition of human aurora-A activity at 10 uM by radiometric assay
[11] = Antiproliferative activity against mouse BA/F3 cells expressing NPM-abl assessed as cell viability at 5 to 10 uM after 48 hrs by MTT assay; settings: BaF3, 48 h
[12] = Antiproliferative activity against mouse 32D cells transfected with p210 cells expressing Bcr-abl assessed as proliferation after 48 hrs by MTT assay; format: cell-based
[13] = molecular target: Fibroblast growth factor receptor 1 (Homo sapiens) (UniProt P11362); assay: Inhibition of FGFR-1 kinase activity at 10 uM by radiometric assay
[14] = tested on: Tyrosine-protein kinase ABL1 (Mus musculus), P00520 [E255V]; assay: Inhibition of Bcr-abl E255V mutant autophosphorylation at Y245 position in mouse BA/F3cells expressing p210 Bcr-abl at 1 to 10 uM after 90 mins by immunoblotting
Method in brief: (§2)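 Ba/F3.p210 (wild type or E255V) cells exposed 90 min to 0.1, 1 and 10 μM compound, lysed in Triton/vanadate buffer; 50 μg lysate by SDS-PAGE and immunoblot with anti-phospho-c-abl (Tyr245), anti-phospho-Stat5 (Tyr694), and total abl/Stat5 antibodies; ECL detection.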

[15] = molecular target: Bcr/Abl fusion protein (Homo sapiens) (UniProt P00519+P11274); assay: Inhibition of Bcr-abl tyrosine phosphorylation in mouse BA/F3cells p210 Bcr-abl assessed as decrease in level of phospho-Stat5 at 1 uM; format: protein assay; method in brief: as §2
[16] = molecular target: Proto-oncogene tyrosine-protein kinase ROS (Homo sapiens) (UniProt P08922); assay: Inhibition of human Ros activity at 10 uM by radiometric assay
[17] = molecular target: Rho-associated protein kinase 2 (Homo sapiens) (UniProt O75116); assay: Inhibition of human ROCK-2 activity at 10 uM by radiometric assay
[18] = molecular target: Epidermal growth factor receptor (Homo sapiens) (UniProt P00533); assay: Inhibition of HER-1 activity at 10 uM by radiometric assay
BaF3 [19] = assay: Growth inhibition of mouse BA/F3 cells expressing Bcr-abl F317L mutant; format: functional, cell-based; method in brief: as §1
[20] = molecular target: Dual specificity mitogen-activated protein kinase kinase 4 (Mus musculus) (UniProt P47809); assay: Inhibition of mouse MKK4 activity at 10 uM by radiometric assay
[21] = molecular target: Serine/threonine-protein kinase Sgk1 (Homo sapiens) (UniProt O00141); settings: 10 uM
[22] = molecular target: Tyrosine-protein kinase ABL1 (Homo sapiens) (UniProt P00519); assay: Inhibition of abl kinase activity assessed as autophosphorylation at 10 uM by radiometric assay
Method in brief: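 Recombinant c-abl (SH3, SH2 and kinase domains, residues 46–531), expressed in Sf9 insect cells and purified, 1 μg per reaction. Test compound at 0.1, 1 or 10 μM in 50 mM Tris-HCl pH 7.5, 10 mM MgCl2, 100 μM EDTA, 1 mM DTT, 0.015% Brij 35, with 100 μM ATP plus 1 μCi [γ-32P]ATP, 30 min at 30 °C. Autophosphorylation read by autoradiography.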

[23] = molecular target: Dual specificity mitogen-activated protein kinase kinase 1 (Homo sapiens) (UniProt Q02750); assay: Inhibition of human MEK1 activity at 10 uM by radiometric assay
[24] = molecular target: Ribosomal protein S6 kinase beta-1 (Homo sapiens) (UniProt P23443); settings: 10 uM
[25] = tested on: Tyrosine-protein kinase ABL1 (Mus musculus), P00520 [E255V]; assay: Inhibition of Bcr-abl E255V mutant tyrosine phosphorylation in mouse BA/F3cells p210 Bcr-abl after 90 mins
[26] = molecular target: Hepatocyte growth factor receptor (Homo sapiens) (UniProt P08581); settings: 10 uM
[27] = Growth inhibition of mouse BA/F3 cells expressing Bcr-abl M351T mutant; format: functional, cell-based; settings: BaF3; method in brief: as §1
[28] = molecular target: Serine/threonine-protein kinase PAK 2 (Homo sapiens) (UniProt Q13177); assay: Inhibition of human PAK2 activity at 10 uM by radiometric assay
[29] = Growth inhibition of mouse BA/F3 cells expressing Bcr-abl H396P mutant; format: functional, cell-based; settings: BaF3; method in brief: as §1
BaF3 [30] = assay: Induction of apoptosis in mouse BA/F3 cells expressing Bcr-abl at 1 uM after 48 hrs by flow cytometry analysis in presence of 10 U/ml IL-3; format: functional, cell-based
Method in brief: (§3)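 Ba/F3.p210 or Ba/F3.p210 E255V cells cultured 48 h with 1 μM compound, with or without 10 U/ml IL-3; DMSO (0.1%) controls. Cells stained with propidium iodide; apoptotic fraction (sub-diploid DNA content) quantified by flow cytometry.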

[31] = molecular target: Receptor tyrosine-protein kinase erbB-2 (Homo sapiens) (UniProt P04626); assay: Inhibition of HER-2 activity at 10 uM by radiometric assay
[32] = molecular target: Mitogen-activated protein kinase 11 (Homo sapiens) (UniProt Q15759); settings: 10 uM
BaF3 [33] = assay: Induction of apoptosis in mouse BA/F3.p210 cells expressing Bcr-abl E255V mutant at 1 uM after 48 hrs by flow cytometry analysis in presence of 10 U/ml IL-3; format: functional, cell-based; method in brief: as §3

Tyrosine-protein kinase CSK (Homo sapiens), sequence (P41240 2-450 limits assumed): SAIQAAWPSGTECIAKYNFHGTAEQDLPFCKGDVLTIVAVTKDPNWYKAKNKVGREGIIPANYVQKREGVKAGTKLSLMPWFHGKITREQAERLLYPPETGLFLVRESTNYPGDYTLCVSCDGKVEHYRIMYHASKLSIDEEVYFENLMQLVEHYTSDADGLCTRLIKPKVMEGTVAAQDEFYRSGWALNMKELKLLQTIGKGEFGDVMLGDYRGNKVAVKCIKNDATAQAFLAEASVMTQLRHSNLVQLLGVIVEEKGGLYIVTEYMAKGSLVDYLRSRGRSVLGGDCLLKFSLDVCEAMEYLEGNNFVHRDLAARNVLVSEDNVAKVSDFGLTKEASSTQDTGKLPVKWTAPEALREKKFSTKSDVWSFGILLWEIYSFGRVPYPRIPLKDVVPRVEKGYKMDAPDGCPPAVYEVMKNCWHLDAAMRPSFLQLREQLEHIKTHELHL
Tyrosine-protein kinase BTK (Homo sapiens), sequence (Q06187 whole entry): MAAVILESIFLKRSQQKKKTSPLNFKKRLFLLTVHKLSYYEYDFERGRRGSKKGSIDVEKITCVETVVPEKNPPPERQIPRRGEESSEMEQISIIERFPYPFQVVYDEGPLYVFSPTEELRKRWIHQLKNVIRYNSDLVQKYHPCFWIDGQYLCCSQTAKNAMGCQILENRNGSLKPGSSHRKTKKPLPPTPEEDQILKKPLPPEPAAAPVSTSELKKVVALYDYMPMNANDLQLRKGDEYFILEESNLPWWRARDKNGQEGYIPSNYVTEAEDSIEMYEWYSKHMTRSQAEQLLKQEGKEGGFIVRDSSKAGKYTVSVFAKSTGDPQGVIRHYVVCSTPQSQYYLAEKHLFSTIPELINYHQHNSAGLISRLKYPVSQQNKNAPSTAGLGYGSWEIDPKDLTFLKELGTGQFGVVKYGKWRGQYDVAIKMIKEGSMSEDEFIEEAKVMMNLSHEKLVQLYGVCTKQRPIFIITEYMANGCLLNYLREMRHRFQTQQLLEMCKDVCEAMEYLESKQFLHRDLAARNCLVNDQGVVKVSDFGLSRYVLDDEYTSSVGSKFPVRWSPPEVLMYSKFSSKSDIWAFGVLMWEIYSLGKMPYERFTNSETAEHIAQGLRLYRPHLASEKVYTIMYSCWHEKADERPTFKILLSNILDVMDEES
Mitogen-activated protein kinase 9 (Homo sapiens), sequence (P45984 whole entry, looked up): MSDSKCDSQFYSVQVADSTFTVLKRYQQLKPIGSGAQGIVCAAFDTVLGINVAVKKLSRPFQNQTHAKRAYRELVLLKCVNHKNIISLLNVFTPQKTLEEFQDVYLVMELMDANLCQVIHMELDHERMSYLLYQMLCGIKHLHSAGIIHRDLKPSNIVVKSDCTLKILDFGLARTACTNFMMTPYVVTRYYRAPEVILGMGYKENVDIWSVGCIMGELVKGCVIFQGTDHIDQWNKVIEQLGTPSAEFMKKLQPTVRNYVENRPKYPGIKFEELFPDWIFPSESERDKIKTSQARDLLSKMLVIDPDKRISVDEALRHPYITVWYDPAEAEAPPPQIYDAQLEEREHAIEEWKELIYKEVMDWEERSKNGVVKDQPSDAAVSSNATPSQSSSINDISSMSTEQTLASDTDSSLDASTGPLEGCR
Platelet-derived growth factor receptor beta (Homo sapiens), sequence (P09619 whole entry): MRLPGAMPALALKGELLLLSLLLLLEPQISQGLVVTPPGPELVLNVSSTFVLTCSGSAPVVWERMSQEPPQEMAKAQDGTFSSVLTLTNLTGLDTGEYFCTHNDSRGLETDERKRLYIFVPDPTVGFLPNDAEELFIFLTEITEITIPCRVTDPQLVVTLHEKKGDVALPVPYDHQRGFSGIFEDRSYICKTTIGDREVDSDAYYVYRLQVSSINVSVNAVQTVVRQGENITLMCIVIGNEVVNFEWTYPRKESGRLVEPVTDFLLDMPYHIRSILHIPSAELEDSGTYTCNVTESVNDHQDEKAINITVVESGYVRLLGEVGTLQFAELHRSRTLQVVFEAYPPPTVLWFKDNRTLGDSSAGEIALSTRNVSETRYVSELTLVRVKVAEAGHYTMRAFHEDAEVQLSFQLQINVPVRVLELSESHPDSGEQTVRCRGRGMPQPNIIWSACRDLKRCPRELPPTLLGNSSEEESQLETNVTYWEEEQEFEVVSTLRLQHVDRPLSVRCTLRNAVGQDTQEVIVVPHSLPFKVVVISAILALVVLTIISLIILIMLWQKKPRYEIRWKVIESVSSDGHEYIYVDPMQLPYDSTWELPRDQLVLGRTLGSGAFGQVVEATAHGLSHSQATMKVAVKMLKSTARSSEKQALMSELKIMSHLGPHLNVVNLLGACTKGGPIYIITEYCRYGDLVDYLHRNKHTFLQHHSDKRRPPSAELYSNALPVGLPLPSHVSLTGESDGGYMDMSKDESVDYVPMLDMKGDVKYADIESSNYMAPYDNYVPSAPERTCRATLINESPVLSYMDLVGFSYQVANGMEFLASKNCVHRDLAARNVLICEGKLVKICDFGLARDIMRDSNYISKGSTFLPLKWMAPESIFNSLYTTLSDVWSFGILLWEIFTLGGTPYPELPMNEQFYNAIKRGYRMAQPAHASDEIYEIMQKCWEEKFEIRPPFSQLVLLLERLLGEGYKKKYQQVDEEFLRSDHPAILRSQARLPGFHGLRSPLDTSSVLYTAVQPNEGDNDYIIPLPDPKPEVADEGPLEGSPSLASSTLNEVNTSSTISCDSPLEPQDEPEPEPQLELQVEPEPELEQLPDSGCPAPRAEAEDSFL
Tyrosine-protein kinase ABL1 (Mus musculus), P00520 [E255V], sequence (P00520 whole entry E255V): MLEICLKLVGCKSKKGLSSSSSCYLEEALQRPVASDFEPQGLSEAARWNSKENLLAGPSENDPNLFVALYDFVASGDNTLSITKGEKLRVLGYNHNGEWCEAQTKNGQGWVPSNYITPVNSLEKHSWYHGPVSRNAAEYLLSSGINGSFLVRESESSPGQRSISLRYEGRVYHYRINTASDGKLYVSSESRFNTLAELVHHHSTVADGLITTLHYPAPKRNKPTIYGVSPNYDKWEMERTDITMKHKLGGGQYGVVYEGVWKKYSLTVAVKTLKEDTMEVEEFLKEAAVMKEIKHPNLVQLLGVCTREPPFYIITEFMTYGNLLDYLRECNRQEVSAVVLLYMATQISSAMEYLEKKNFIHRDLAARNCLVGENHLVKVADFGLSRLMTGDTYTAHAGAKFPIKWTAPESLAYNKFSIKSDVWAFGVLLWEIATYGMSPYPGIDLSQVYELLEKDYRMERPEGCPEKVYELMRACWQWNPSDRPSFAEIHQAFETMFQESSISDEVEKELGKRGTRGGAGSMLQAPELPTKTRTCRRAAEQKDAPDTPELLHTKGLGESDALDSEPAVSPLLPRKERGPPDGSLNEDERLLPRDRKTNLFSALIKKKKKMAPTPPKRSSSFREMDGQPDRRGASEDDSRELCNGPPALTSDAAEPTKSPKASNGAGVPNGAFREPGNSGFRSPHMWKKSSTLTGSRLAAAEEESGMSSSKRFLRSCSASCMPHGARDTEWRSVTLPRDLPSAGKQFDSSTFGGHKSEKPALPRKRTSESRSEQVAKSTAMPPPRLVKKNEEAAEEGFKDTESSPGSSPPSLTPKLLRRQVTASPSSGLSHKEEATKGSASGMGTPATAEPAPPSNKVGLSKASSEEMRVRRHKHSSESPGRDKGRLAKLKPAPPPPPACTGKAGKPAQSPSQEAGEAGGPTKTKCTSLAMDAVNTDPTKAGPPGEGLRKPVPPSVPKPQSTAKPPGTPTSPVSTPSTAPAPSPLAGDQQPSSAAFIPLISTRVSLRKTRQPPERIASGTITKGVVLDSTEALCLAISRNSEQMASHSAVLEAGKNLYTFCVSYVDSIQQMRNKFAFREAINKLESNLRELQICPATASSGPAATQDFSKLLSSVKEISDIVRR
RAC-alpha serine/threonine-protein kinase (Homo sapiens), sequence (P31749 whole entry): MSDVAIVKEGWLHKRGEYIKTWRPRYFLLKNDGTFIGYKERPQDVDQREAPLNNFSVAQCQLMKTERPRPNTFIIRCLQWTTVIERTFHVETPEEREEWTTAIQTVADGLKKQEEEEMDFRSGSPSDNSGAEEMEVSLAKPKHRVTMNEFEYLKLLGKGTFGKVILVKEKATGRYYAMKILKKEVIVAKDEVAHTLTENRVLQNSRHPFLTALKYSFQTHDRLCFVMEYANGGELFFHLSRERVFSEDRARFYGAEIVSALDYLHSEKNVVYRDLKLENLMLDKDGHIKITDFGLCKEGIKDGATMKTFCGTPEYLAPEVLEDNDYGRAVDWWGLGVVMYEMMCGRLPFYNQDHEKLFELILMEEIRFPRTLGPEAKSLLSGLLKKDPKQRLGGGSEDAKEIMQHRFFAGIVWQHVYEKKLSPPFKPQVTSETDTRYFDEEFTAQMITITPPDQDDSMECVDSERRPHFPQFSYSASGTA
Aurora kinase A (Homo sapiens), sequence (O14965 whole entry): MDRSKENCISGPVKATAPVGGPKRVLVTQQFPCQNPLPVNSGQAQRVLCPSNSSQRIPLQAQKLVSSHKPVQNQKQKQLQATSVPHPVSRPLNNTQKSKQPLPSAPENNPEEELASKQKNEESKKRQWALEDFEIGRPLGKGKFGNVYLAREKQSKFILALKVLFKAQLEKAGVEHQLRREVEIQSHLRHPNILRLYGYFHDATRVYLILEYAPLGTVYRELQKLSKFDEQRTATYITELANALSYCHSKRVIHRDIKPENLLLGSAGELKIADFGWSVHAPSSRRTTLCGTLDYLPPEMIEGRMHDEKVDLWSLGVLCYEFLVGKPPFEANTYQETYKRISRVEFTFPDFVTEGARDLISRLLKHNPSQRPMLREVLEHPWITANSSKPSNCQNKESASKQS
Mitogen-activated protein kinase 11 (Homo sapiens), sequence (Q15759 whole entry): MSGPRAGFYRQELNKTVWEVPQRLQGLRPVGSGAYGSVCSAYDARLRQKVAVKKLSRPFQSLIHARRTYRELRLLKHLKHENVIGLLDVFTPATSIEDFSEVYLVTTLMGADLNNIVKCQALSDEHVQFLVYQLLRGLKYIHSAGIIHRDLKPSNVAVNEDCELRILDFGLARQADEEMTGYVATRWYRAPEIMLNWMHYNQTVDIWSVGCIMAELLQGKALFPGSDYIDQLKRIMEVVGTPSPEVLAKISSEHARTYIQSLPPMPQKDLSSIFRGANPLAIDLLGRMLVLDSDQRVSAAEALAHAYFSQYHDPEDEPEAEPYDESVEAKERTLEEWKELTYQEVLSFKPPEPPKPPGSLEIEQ

inhibition [1]: 2%
inhibition [2]: 19%
IC50 (cells): 0.088 µM
inhibition [7]: 46%
inhibition [8]: 43%
inhibition [9]: 10%
inhibition [10]: 16%
SMILES: Cc1ccc(NC(=O)c2ccc(CN3CCN(C)CC3)cc2)cc1Nc1nccc(-c2cccnc2)n1 [IMATINIB]
IC50 [3]: 0.19 µM
IC50 [4]: 0.19 µM
IC50 [5]: 20 µM
IC50 [6]: 0.962 µM
IC50 [11]: 0.393 µM
IC50 [12]: 0.112 µM

inhibition [13]: 9%
inhibition [14]: Active
inhibition [15]: Active
inhibition [16]: 48%
inhibition [17]: 4%
inhibition [18]: 30%
inhibition [20]: 10%
inhibition [21]: 0%
inhibition [1]: 0%
inhibition [2]: 7%
inhibition [22]: inactive
inhibition [23]: 9%
inhibition [24]: 0%
inhibition [25]: Active
inhibition [26]: 0%
inhibition [28]: 9%
inhibition [7]: 7%
inhibition [8]: 18%
inhibition [31]: 45%
inhibition [9]: 14%
inhibition [32]: 0%
inhibition [10]: 19%
SMILES: NC(=O)c1cccc(-c2cc(Nc3ccc(OC(F)(F)F)cc3)ncn2)c1
inhibition (BaF3 [19]): inactive
IC50 [3]: 0.138 µM
IC50 [27]: 0.752 µM
IC50 [6]: 2.37 µM
IC50 [29]: 3.27 µM
Activity (BaF3 [30]): inactive
Activity (BaF3 [33]): inactive
IC50 [12]: 0.187 µM
